In ChEMBL document CHEMBL1127669, “Conformationally constrained peptides and semipeptides derived from RGD as potent inhibitors of the platelet fibrinogen receptor and platelet aggregation” (J Med Chem, 1994):
pIC50, pKi: −log10 of the molar value. Starred links: 1 amine or outer side, 2 acyl side, 3 side chain; linkers in the order of their positions; H or OH if unused. Positions of bridges follow the written chain, without caps; N, C: chain ends. Non-standard residues stand in square brackets, D forms with d. Residues, ends and D or L forms follow the SMILES beside them. *: point of attachment. X4 = O=C([C@@H](N[*:1])[C@@H](S[*:3])c1ccccc1)[*:2]; X1 = O=C([C@@H](N[*:1])[C@H](S[*:3])c1ccccc1)[*:2]; NMeR = CN[C@@H](CCCNC(=N)N)C(=O)O; Pen = CC(C)(S)[C@H](N)C(=O)O; Bz = O=C(c1ccccc1)*; X3 = CC(S)C(=O)*

Columns and labels:
[1] = molecular target: Integrin alpha-IIb/beta-3 (Homo sapiens, UniProt P05106+P08514); test: Tested for inhibition of fibrinogen binding to purified GPIIb/IIIa isolated from human platelets and reconstituted in liposomes
Outline: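 Displacement of [¹²⁵I]fibrinogen from purified human platelet GPIIb/IIIa incorporated into phospholipid vesicles. Values without statistical limits come from a single determination.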

Canis familiaris = species: Canis familiaris; test: Inhibition of platelet aggregation in canine platelet rich plasma induced by ADP; type: functional, Canis lupus familiaris
Outline: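 Citrated canine PRP aggregation read optically by light transmittance. Peptide stock was 12 mM in 0.2 M acetic acid. Final 200 µM peptide and 10 µM ADP, pH 7.7, after 5-min preincubation with peptide.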

Integrin alpha-IIb/beta-3, sequence (P05106 27-788 limits assumed): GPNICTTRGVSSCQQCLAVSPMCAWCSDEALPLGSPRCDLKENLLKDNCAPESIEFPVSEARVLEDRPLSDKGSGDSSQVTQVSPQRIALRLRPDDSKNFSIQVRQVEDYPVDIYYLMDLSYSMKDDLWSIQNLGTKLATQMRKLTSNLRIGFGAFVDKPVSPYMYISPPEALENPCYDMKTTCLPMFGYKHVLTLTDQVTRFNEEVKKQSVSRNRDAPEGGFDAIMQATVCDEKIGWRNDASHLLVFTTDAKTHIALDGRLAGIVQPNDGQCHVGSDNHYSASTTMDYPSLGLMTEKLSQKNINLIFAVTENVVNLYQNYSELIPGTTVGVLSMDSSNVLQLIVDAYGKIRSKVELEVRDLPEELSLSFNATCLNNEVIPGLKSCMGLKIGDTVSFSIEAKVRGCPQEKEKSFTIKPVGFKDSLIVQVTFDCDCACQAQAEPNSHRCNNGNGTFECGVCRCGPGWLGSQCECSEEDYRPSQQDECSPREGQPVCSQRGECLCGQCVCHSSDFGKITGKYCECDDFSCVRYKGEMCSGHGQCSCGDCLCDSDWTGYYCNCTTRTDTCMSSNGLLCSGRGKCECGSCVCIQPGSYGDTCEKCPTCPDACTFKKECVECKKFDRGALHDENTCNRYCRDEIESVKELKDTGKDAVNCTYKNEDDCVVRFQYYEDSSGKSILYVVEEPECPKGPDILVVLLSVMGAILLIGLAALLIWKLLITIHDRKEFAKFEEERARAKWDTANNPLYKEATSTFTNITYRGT
Integrin alpha-IIb/beta-3, sequence (P08514 32-887 limits assumed): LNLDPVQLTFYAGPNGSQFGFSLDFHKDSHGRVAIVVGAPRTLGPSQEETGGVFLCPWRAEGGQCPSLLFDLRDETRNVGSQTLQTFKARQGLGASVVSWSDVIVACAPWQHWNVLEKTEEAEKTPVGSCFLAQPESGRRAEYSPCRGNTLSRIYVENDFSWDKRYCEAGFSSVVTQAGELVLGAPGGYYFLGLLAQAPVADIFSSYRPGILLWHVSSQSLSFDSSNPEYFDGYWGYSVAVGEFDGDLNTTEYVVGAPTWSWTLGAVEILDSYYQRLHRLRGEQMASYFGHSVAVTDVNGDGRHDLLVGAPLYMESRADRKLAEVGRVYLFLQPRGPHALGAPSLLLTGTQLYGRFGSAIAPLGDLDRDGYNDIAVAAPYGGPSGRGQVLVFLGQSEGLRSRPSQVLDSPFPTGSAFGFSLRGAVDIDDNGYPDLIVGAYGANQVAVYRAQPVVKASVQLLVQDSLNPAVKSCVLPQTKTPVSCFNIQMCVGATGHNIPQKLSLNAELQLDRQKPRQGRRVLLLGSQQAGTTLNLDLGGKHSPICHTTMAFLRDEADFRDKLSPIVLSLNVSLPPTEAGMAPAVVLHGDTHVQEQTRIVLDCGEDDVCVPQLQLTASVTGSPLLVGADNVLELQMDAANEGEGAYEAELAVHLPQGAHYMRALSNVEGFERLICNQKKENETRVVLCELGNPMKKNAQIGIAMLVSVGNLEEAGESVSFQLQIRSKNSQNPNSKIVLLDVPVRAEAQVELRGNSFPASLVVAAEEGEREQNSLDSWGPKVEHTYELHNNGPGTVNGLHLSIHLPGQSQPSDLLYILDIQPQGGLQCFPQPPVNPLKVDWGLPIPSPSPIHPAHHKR
Integrin alpha-IIb/beta-3, sequence (P08514 891-1039 limits assumed): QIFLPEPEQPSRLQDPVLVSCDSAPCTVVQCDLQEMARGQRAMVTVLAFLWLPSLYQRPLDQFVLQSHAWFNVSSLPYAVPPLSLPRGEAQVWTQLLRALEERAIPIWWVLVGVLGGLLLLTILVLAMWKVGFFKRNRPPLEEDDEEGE

Row | Compound | pKi [1] | pIC50 (Canis familiaris; Canis lupus familiaris, Plasma) | pIC50 (Canis familiaris)
1 | CC(=O)N[C@H]1CSS[C@H](c2ccccc2)[C@@H](C(=O)O)NC(=O)[C@H](CC(=O)O)NC(=O)CNC(=O)[C@H](CCCNC(=N)N)N(C)C1=O (Ac-C[NMeR]GD[X1]-OH; disulfide 1-5) | 8.68 |  | 
2 | CN1CC(=O)N(C)[C@@H](CCCN=C(N)N)C(=O)NCC(=O)N[C@@H](CC(=O)O)C(=O)Nc2ccccc2SSc2ccccc2C1=O | 7.61 | 6.99 | 
3 | CCN1C(=O)[C@H](NC(C)=O)CSSC(C)(C)[C@H](C(N)=O)NC(=O)[C@@H](CC(=O)O)NC(=O)CNC(=O)[C@H]1CCCNC(=N)N (single isomer, unassigned) | 7.19 |  | 
4 | CC(=O)N[C@@H]1CSSC(C)(C)[C@H](C(N)=O)NC(=O)[C@@H](CC(=O)O)NC(=O)CNC(=O)[C@@H](CCCN=C(N)N)N(Cc2ccccc2)C1=O | < 4.00 | 5.11 | 
5 | CC(=O)N[C@H]1CSSC[C@@H](C(N)=O)NC(=O)[C@H](CC(=O)O)NC(=O)CNC(=O)[C@H](CCCN=C(N)N)NC1=O (single isomer, unassigned) |  | 4.79 | 
6 | CC(S)C(=O)N[C@H]1CSSC(C)(C)[C@@H](C(N)=O)NC(=O)[C@H](CC(=O)O)NC(=O)CNC(=O)[C@H](CCCN=C(N)N)N(C)C1=O (some centres undefined) (X3-C[NMeR]GD[Pen]-NH2; disulfide 1-5) | 7.61 | 6.47 | 
7 | CC(=O)N[C@H]1CSSC(C)(C)[C@@H](C(N)=O)NC(=O)[C@H](CC(=O)O)NC(=O)CNC(=O)[C@H](CCCN=C(N)N)N(C)C(=O)CN(Cc2ccccc2)C1=O (single isomer, unassigned) | 6.37 | 6.54 | 
8 | CC(=O)N[C@@H]1CSSC(C)(C)[C@H](C(N)=O)NC(=O)[C@@H](CC(=O)O)NC(=O)CNC(=O)[C@H](CCCNC(=N)N)NC1=O | 6.14 | 5.39 | 
9 | CC(=O)N[C@H]1CSS[C@H](c2ccccc2)[C@@H](C(=O)O)NC(=O)[C@H](CC(=O)O)NC(=O)CNC(=O)[C@H](CCCN=C(N)N)N(C)C1=O (Ac-C[NMeR]GD[X1]-OH; disulfide 1-5) |  | 7.40 | 
10 | CC(=O)N[C@@H]1CSSC(C)(C)[C@H](C(N)=O)NC(=O)[C@@H](CC(=O)O)NC(=O)CNC(=O)[C@H](CCCN=C(N)N)N(C)C1=O | 7.09 | 5.75 | 
11 | CC(=O)N[C@H]1CSSC(C)(C)[C@@H](C(N)=O)NC(=O)[C@H](CC(=O)O)N(C)C(=O)CNC(=O)[C@H](CCCN=C(N)N)NC1=O (single isomer, unassigned) |  | 3.86 | 
12 | CC(=O)N[C@H]1CSSc2ccccc2NC(=O)[C@H](CC(=O)O)NC(=O)CNC(=O)[C@H](CCCNC(=N)N)N(C)C1=O (single isomer, unassigned) | 7.59 |  | 
13 | CC(=O)N[C@@H](CCCN=C(N)N)C(=O)NCC(=O)N[C@@H](CC(=O)O)C(N)=O | 5.38 |  | 
14 | CC(=O)N[C@H]1CSSC(C)(C)[C@@H](C(N)=O)NC(=O)[C@H](CC(=O)O)NC(=O)CNC(=O)[C@H](CCCN=C(N)N)NC(=O)CNC1=O (single isomer, unassigned) [listing 1 of 2 here] | 6.21 |  | 
15 | CC(=O)N[C@H]1CSS[C@@H](c2ccccc2)[C@@H](C(N)=O)NC(=O)[C@H](CC(=O)O)NC(=O)CNC(=O)[C@H](CCCNC(=N)N)N(C)C1=O (Ac-C[NMeR]GD[X4]-NH2; disulfide 1-5) | 7.35 |  | 
16 | CN1C(=O)[C@@H](N)CSSC(C)(C)[C@@H](C(=O)O)NC(=O)[C@H](CC(=O)O)NC(=O)CNC(=O)[C@@H]1CCCN=C(N)N (H-C[NMeR]GD[Pen]-OH; disulfide 1-5) | 8.32 | 6.92 | 
17 | CC(=O)N[C@H]1CSSC(C)(C)[C@@H](C(N)=O)NC(=O)[C@H](CC(=O)O)NC(=O)CN(C)C(=O)[C@H](CCCN=C(N)N)NC1=O (single isomer, unassigned) | 5.90 | 4.13 | 
18 | CN1C(=O)c2ccccc2SSc2ccccc2NC(=O)[C@H](CC(=O)O)NC(=O)CNC(=O)[C@@H]1CCCN=C(N)N (single isomer, unassigned) |  | 7.05 | 
19 | CC(=O)N[C@H]1CSSC(C)(C)[C@@H](C(N)=O)NC(=O)[C@H](CC(=O)O)NC(=O)CNC(=O)[C@H](CCCN=C(N)N)N(C)C(=O)CN(C)C1=O (single isomer, unassigned) | 7.70 | 6.82 | 
20 | CN1C(=O)c2ccccc2SSc2ccccc2NC(=O)[C@@H](CC(=O)O)NC(=O)CNC(=O)[C@@H]1CCCN=C(N)N |  | 6.22 | 
21 | CC(=O)N[C@@H]1C(=O)N[C@@H](CCCN=C(N)N)C(=O)NCC(=O)N[C@@H](CC(=O)O)C(=O)N[C@H](C(N)=O)CSSC1(C)C (single isomer, unassigned) | 6.73 | 5.10 | 
22 | CC(=O)N[C@H]1CSSc2ccccc2NC(=O)[C@H](CC(=O)O)NC(=O)CNC(=O)[C@H](CCCN=C(N)N)NC1=O (single isomer, unassigned) |  | 5.01 | 

Row | Compound | pKi [1] | pIC50 (Canis familiaris; Canis lupus familiaris, Plasma) | pIC50 (Canis familiaris)
23 | CC(=O)N[C@H]1CSSC(C)(C)[C@@H](C(N)=O)NC(=O)[C@H](CC(=O)O)NC(=O)CNC(=O)[C@H](CCCN=C(N)N)N(C)C(=O)CNC1=O (single isomer, unassigned) | 6.87 | 6.44 | 
24 | CC(=O)N[C@H]1CSSC(C)(C)[C@@H](C(=O)O)NC(=O)[C@H](CC(=O)O)NC(=O)CNC(=O)[C@H](CCCN=C(N)N)N(C)C1=O (Ac-C[NMeR]GD[Pen]-OH; disulfide 1-5) | 8.07 | 7.10 | 
25 | CC(=O)N[C@H]1CSSC(C)(C)[C@@H](C(N)=O)NC(=O)[C@H](CC(=O)O)N(C)C(=O)CNC(=O)[C@H](CCCNC(=N)N)N(C)C1=O (single isomer, unassigned) | 5.15 |  | 
26 | CC(=O)N[C@H]1CSS[C@H](c2ccccc2)[C@@H](C(N)=O)NC(=O)[C@H](CC(=O)O)NC(=O)CNC(=O)[C@H](CCCN=C(N)N)N(C)C1=O (Ac-C[NMeR]GD[X1]-NH2; disulfide 1-5) | 6.90 | 7.01 | 
27 | CC(=O)N[C@@H]1CSSC(C)(C)[C@H](C(N)=O)NC(=O)C(CC(=O)O)NC(=O)CNC(=O)C(CCCN=C(N)N)NC1=O (single isomer, unassigned; 31) | 5.52 |  | 4.69
28 | CC(=O)N[C@@H]1CSSC(C)(C)[C@H](C(N)=O)NC(=O)C(CC(=O)O)NC(=O)CNC(=O)C(CCCN=C(N)N)NC1=O (single isomer, unassigned; 12) |  |  | 5.39
29 | CC(=O)N[C@H]1CSSC(C)(C)[C@@H](C(N)=O)NC(=O)[C@H](CC(=O)O)NC(=O)CN(C)C(=O)[C@H](CCCN=C(N)N)N(C)C1=O (single isomer, unassigned) | 4.82 | 4.40 | 
30 | CN1C(=O)[C@@H](NC(=O)c2ccccc2)CSSC(C)(C)[C@@H](C(N)=O)NC(=O)[C@H](CC(=O)O)NC(=O)CNC(=O)[C@@H]1CCCN=C(N)N (Bz-C[NMeR]GD[Pen]-NH2; disulfide 1-5) | 7.86 | 6.70 | 
31 | CC(=O)N[C@@H]1CSSC(C)(C)[C@H](C(N)=O)NC(=O)[C@@H](CC(=O)O)NC(=O)CNC(=O)[C@@H](CCCN=C(N)N)N(C)C(=O)[C@@H]2CCCN2C1=O |  | 4.61 | 
32 | N=C(N)NCCC[C@@H]1NC(=O)c2ccccc2SSC[C@@H](C(N)=O)NC(=O)[C@H](CC(=O)O)NC(=O)CNC1=O (single isomer, unassigned) |  | 5.09 | 
33 | CC(=O)N[C@H]1CSSc2ccccc2NC(=O)[C@H](CC(=O)O)NC(=O)CNC(=O)[C@H](CCCN=C(N)N)N(C)C1=O (single isomer, unassigned) |  | 6.77 | 
34 | CC(=O)N[C@H]1CSSC(C)(C)[C@@H](C(N)=O)NC(=O)[C@H](CC(=O)O)NC(=O)CNC(=O)[C@H](CCCNC(=N)N)N(C)C(=O)[C@@H]2CCCN2C1=O | < 5.00 |  | 
35 | CC(=O)N[C@H]1CSSC(C)(C)[C@@H](C(N)=O)NC(=O)[C@H](CC(=O)O)NC(=O)CNC(=O)[C@H](CCCN=C(N)N)NC(=O)CN(C)C1=O (single isomer, unassigned) |  | 5.92 | 
36 | CC(=O)N[C@H]1CSSC(C)(C)[C@@H](C(N)=O)NC(=O)[C@H](CC(=O)O)NC(=O)CNC(=O)[C@H](CCCN=C(N)N)NC(=O)CNC1=O (single isomer, unassigned) [listing 2 of 2 here] |  | 4.94 | 
37 | CC(=O)N[C@H]1CSSC(C)(C)[C@@H](C(N)=O)NC(=O)[C@H](CC(=O)O)N(C)C(=O)CNC(=O)[C@H](CCCN=C(N)N)N(C)C1=O (single isomer, unassigned) |  | 4.63 | 
38 | CC(=O)N[C@H]1CSSc2ccccc2NC(=O)[C@H](CC(=O)O)NC(=O)CNC(=O)[C@H](CCCNC(=N)N)NC1=O (single isomer, unassigned) | 6.55 |  | 
39 | CC(=O)N[C@H]1CSSC(C)(C)[C@@H](C(N)=O)NC(=O)[C@H](CC(=O)O)N(C)C(=O)CNC(=O)[C@H](CCCNC(=N)N)NC1=O (single isomer, unassigned) | 4.60 |  | 
40 | CC(=O)N[C@H]1CSSC(C)(C)[C@@H](C(N)=O)NC(=O)[C@H](CC(=O)O)NC(=O)CNC(=O)[C@H](CCCNC(=N)N)NC(=O)CN(C)C1=O (single isomer, unassigned) | 7.11 |  | 
41 | CC(=O)N[C@H]1CSS[C@@H](c2ccccc2)[C@@H](C(N)=O)NC(=O)[C@H](CC(=O)O)NC(=O)CNC(=O)[C@H](CCCN=C(N)N)N(C)C1=O (Ac-C[NMeR]GD[X4]-NH2; disulfide 1-5) |  | 7.30 | 
42 | CN1C(=O)c2ccccc2SSc2ccccc2NC(=O)[C@H](CC(=O)O)NC(=O)CNC(=O)[C@H]1CCCN=C(N)N |  | 4.59 | 
43 | CCN1C(=O)[C@@H](NC(C)=O)CSSC(C)(C)[C@@H](C(N)=O)NC(=O)[C@H](CC(=O)O)NC(=O)CNC(=O)[C@@H]1CCCN=C(N)N (single isomer, unassigned) |  | 6.05 | 
